Screening data deposited in PubChem by Broad Institute.
Only some compounds are listed: those with a hit (about 2.6% of all), similar ones and a draw of the others.
XiGFP reactiv – activators of inactive X chromosome reactivation, primary screen, imaging, XiGFP fibroblasts, GFP high-content imaging, set 2. XiGFP mouse fibroblasts, % GFP-positive cells imaging, 3 d; cells co-treated with 5-aza-dC sensitizer; scaled so ellipticine positive control = 100%. activation, % at 7.58 µM. 0.055% of 360,000 active. AID 743238, 2013;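 active means mean normalized replicate activation at least 10% and every replicate at or above 10%; inconclusive means only one of the two criteria met; inactive means mean below 10% and not all replicates reach 10%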
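assay system = SV40-immortalized XiGFP fibroblast cells, line 68-5-11 | buffer or medium = DMEM plus 5-aza-dC sensitizer | doses = single-point pinned compound dosing | times = 3-day compound exposure, then 15 min fixation at room temperature | benchmarks = positive control ellipticine, 6 µM final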
PvdQ inh – P. aeruginosa PvdQ acylase inhibitors, primary screen, biochemical, fluorescence, plate reader and imaging, single point | PvdQ acylase [Pseudomonas aeruginosa LESB58] | purified PvdQ acylase | inhibition, % at 10 µM | 0.063% of 340,000 active | AID 488965, 2010; in the data active means inhibition above about 30%, passing the limit was not always enough; inconclusive means no clear call, values can overlap the other calls
rRNA inh HTS – reduced GFP signal of wild-type E. coli, primary screen, bacterial rRNA inhibitor project, GFP/RFP fluorescence, OD600, single point. E. coli WT GFP vs humanized-ribosome RFP mutants, 24 h; stronger effect = lower value; DMSO median 0, no signal -100. GFP signal change (wild-type ribosome), % (no concentration beside the values). 1.6% of 350,000 active. AID 720706, 2013;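 active means significant combined selectivity score with lowered wild-type GFP, culture density cut under 30%, mutant RFP and density less affected; inactive means any of these conditions unmet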
SR-BI DiI inh – inhibitors of SR-BI mediated HDL lipid uptake, primary screen, ldlA[mSR-BI] cells, fluorescence, single point; ldlA[mSR-BI] CHO cells, DiI-HDL uptake fluorescence, 3 h; inhibition, % at 12.5 µM; 0.96% of 320,000 active;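 active means mean replicate inhibition of at least 70% and a set share of replicates each scoring 70 or more; inconclusive means meets just one of the two criteria; inactive means fails both criteria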
Target sequence (Q61009 whole entry, looked up): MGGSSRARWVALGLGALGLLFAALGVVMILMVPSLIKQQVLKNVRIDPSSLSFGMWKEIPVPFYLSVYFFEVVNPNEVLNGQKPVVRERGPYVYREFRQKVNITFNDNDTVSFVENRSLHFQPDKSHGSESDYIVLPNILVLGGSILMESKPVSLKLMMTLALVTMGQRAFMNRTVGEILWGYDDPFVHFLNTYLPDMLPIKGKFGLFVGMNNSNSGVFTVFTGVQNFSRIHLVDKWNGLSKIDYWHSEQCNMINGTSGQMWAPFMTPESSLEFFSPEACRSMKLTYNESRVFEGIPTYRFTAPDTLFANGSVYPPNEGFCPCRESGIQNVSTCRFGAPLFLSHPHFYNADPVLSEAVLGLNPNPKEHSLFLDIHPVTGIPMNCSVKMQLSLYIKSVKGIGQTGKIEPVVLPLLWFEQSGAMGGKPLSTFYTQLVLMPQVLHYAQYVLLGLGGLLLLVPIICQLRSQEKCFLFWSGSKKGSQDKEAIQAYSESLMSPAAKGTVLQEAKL
dFosB activator – activators of delta FosB homodimer, primary screen, biochemical, fluorescence polarization, TAMRA-CDK5 oligo, single point; Protein FosB (Mus musculus), P13346; purified delta FosB; percent of positive-control signal above neutral wells; activation, % at 25 µM; 0.99% of 340,000 active; AID 493131, 2011;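 active means mean activation above about 17%, with every replicate also reaching it, limit read from the data, passing the limit was not always enough; inconclusive means only one of the two conditions met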
SR-BI DiI-HDL act – activators of SR-BI mediated DiI-HDL uptake, primary screen, ldlA[mSR-BI] CHO cells, DiI fluorescence; 3 h; 100 = double the neutral-control signal; activation, % at 12.5 µM; 0.096% of 320,000 active;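 active means mean replicate activation of at least 60% and every replicate at or above 60%; inconclusive means mean or all-replicate condition met, but not both; inactive means mean below 60% and not all replicates reaching 60%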
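Material: SR-BI-overexpressing, LDLR-lacking CHO cells | Dosing: Single compound concentration, delivered by pin transfer | Probe or stimulus: Labelled HDL, 10 µg/mL | Signal: Bottom-read cell fluorescence after medium removal, ex 550/em 595 nm | Schedule: 3 h, 37 °C | Evaluation: HDL uptake via cellular fluorescence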
AID977621 – growth inhibition of wild-type GFP E. coli, dose response, H69 mutant RFP, cherry-pick; shares compounds with rRNA inh HTS; E. coli wild-type GFP strain growth, fluorescence, 24 h; activity change, negative = inhibition at 50 µM; 1,900 tested, under 10 active; AID 977621, 2014;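 active means Wild-type ribosome reporter drop at least double the humanized mutant ribosome reporter drop, growth loss under a set limit; inconclusive means no clear call, values can overlap the other calls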;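 further: wild-type GFP and H69 mutant RFP strains grown together 50/50 in each well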
AID977628 – E. coli growth inhibition, wild-type GFP versus h24 humanized RFP strain, dose response, h24 mutant RFP vs wild-type GFP, cherry-pick; AID 977628, 2014; activity change, negative = inhibition at 50 µM; E. coli WT GFP strain growth, fluorescence, 24 h; 1,900 tested, under 10 active; shares compounds with rRNA inh HTS;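 active means compound lowering the normal-ribosome reporter at least twice as much as the humanized-ribosome reporter, growth loss under a set limit; inconclusive means no clear call, values can overlap the other calls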;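 further: wild-type GFP and h24 humanized RFP strains co-cultured 1 to 1 per well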
Of the large screens only hits and unclear results are named; the others gave an inactive call (follow-up assays come after a bar, where shown).

O=C(CN1C(=O)NC2(CCCCCC2)C1=O)Nc1ccc(Cl)cc1Cl	none (no result: rRNA inh HTS)
Cn1cc(CN2CCCC(C(=O)c3cc(F)ccc3F)C2)c2ccccc21 (stereo not given)	none
COc1cc(NC(=O)CSc2nc(C)cs2)cc(OC)c1	rRNA inh HTS -29.6 (no result: XiGFP reactiv) | AID977621 inactive
C[C@@H]1CN([C@H](C)CO)C(=O)c2cc(-c3ccncc3)cnc2O[C@@H]1CN(C)C(=O)Cc1ccccn1	none (no result: PvdQ inh, SR-BI DiI inh, dFosB activator, SR-BI DiI-HDL act)
C[C@@H]1CCCCO[C@H](CN(C)C(=O)CCCN(C)C)[C@H](C)CN([C@H](C)CO)C(=O)c2cc(NC(=O)Nc3cccc4ccccc34)ccc2O1	none (no result: PvdQ inh, SR-BI DiI inh, dFosB activator, SR-BI DiI-HDL act) | AID977628 inconclusive
Nc1nc(-c2cc(-c3ccccc3)no2)cs1	rRNA inh HTS -19 | AID977621 inactive | AID977628 inconclusive
COc1ccc(NS(=O)(=O)c2cc(NC(=O)CNC(=O)c3cccc(OC)c3)ccc2C)cc1	rRNA inh HTS -25 | AID977621 inactive
O=C(Nc1cccn(Cc2c(F)cccc2Cl)c1=O)NC1CCCCC1	none
COc1ccc(C(=O)Nc2ccc(S(=O)(=O)Nc3ncccn3)cc2)cc1OC	none
COc1ccc(CC(=O)Oc2ccc(C)cc2C)cc1	rRNA inh HTS -23 | AID977621 inactive | AID977628 inactive
Cc1ccc(OC(=O)CCC(=O)Oc2ccc(C)cc2C)c(C)c1	none
O=C(CSc1nnc(COc2cccc3cccnc23)o1)c1ccc(F)cc1	rRNA inh HTS -24.8 (no result: XiGFP reactiv) | AID977621 inactive | AID977628 inactive
Cc1ccc(-c2cc(-c3ccc(F)cc3)n[nH]2)c(O)c1	none
COc1ccc(C(=O)NCc2nnc(SCC(=O)N3CCc4ccccc43)o2)cc1OC	none (no result: XiGFP reactiv, rRNA inh HTS)
COc1cccc(S(=O)(=O)N2CCCCN3[C@H](C2)[C@@H](c2ccc(C#CC(C)C)cc2)[C@@H]3CO)c1	none (no result: PvdQ inh, SR-BI DiI inh, dFosB activator, SR-BI DiI-HDL act) | AID977621 inactive | AID977628 inactive
O=C(CSc1nnc(-c2cccc(S(=O)(=O)N3CCCC3)c2)n1-c1ccccc1)Nc1ccc(C(=O)O)cc1	none
O=C(CSc1nc2ccccc2o1)c1ccc2c(c1)OCCO2	none (no result: XiGFP reactiv, rRNA inh HTS)
CCC(C)c1ccccc1NC(=O)c1cccc(-n2cnnn2)c1 (stereo not given)	rRNA inh HTS -21.1 | AID977621 inactive | AID977628 inactive
CCOc1ccccc1N1CCN(Cc2cn[nH]c2-c2ccc(F)cc2)CC1	rRNA inh HTS -19 | AID977621 inactive
CC(=O)Nc1cccc(OCCCOc2cccc([N+](=O)[O-])c2)c1	rRNA inh HTS -5.5 | AID977621 inactive | AID977628 inactive
O=C(C[n+]1ccn(-c2ccccc2)c1)c1ccc([N+](=O)[O-])cc1	rRNA inh HTS -22 | AID977628 inactive
COc1cc(OC)cc(C(=O)Nc2ccc3nc4n(c(=O)c3c2)CCCCC4)c1	none
COc1ccc(OC)c(NC(=O)CN(C)CC(=O)Nc2ccccc2Br)c1	rRNA inh HTS -25 | AID977621 inactive | AID977628 inconclusive
CC(=O)Nc1ccc(NC(=O)COC(=O)/C=C/c2ccc3c(c2)OCO3)cc1	none
O=C(NC1CCCCC1)C1c2ccccc2OCC(=O)N1C1CC1 (stereo not given)	none (no result: PvdQ inh, rRNA inh HTS, SR-BI DiI inh, dFosB activator, SR-BI DiI-HDL act)
COCCNC(=O)COc1cccc(Oc2ccccc2)c1	none (no result: XiGFP reactiv, rRNA inh HTS)
COc1ccc(CNC(=O)Cc2cn(C)c3ccccc23)c(OC)c1	rRNA inh HTS -24.4 | AID977621 inactive | AID977628 inactive
